Test results taken from ChEMBL document CHEMBL3217604, “4-Alkyloxyimino-cytosine nucleotides: tethering approaches to molecular probes for the P2Y6 receptor” (Medchemcomm, 2013).
Active and inactive are the calls of the source. No cut-off for these calls is given here.

Experiments:
P2Y purinoceptor 4 [1] = biological target: T1, P2Y purinoceptor 4 (Homo sapiens, UniProt P51582); assay: Agonist activity at human recombinant P2Y4 receptor expressed in human 1321N1 cells using [3H]inositol as substrate assessed as [3H]inositol phosphate formation after 30 mins by liquid scintillation counting analysis; format: functional, cell-based
T1 sequence (P51582 whole entry): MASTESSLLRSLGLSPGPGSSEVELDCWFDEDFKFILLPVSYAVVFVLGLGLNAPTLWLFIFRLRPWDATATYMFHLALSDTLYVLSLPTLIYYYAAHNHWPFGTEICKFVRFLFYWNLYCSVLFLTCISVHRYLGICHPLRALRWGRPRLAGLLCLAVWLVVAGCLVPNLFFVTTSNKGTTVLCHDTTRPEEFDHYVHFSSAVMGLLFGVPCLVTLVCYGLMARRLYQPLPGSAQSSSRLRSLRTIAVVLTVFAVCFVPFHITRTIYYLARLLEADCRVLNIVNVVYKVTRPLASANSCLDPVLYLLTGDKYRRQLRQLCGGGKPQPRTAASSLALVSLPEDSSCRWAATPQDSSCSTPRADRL
Method in brief: (§1)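 PLC activation measured in 1321N1 human astrocytoma cells stably expressing recombinant hP2Y2, hP2Y4 or hP2Y6 receptor; potency given as EC50 or % activation.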

P2Y purinoceptor 2 = P2Y purinoceptor 2 (Homo sapiens, UniProt P41231); assay: Agonist activity at human recombinant P2Y2 receptor expressed in human 1321N1 cells using [3H]inositol as substrate assessed as [3H]inositol phosphate formation after 30 mins by liquid scintillation counting analysis; format: functional, cell-based; method in brief: as §1
Chain of P2Y purinoceptor 2 (P41231 whole entry): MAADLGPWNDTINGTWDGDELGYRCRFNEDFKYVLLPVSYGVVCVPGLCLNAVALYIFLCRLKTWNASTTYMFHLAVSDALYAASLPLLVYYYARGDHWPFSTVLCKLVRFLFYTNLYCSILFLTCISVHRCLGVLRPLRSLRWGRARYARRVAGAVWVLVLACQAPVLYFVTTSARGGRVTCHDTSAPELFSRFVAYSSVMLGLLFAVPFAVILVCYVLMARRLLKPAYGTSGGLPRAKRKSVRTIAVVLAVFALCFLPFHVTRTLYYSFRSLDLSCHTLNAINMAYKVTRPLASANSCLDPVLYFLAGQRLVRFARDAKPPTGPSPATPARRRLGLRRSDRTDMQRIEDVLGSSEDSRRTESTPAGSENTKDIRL

P2Y purinoceptor 6 [2] = biological target: T2, P2Y purinoceptor 6 (Homo sapiens, UniProt Q15077); assay: Agonist activity at human recombinant P2Y6 receptor expressed in human 1321N1 cells using [3H]inositol as substrate assessed as [3H]inositol phosphate formation after 30 mins by liquid scintillation counting analysis; format: functional, cell-based; method in brief: as §1
T2 sequence (Q15077 whole entry): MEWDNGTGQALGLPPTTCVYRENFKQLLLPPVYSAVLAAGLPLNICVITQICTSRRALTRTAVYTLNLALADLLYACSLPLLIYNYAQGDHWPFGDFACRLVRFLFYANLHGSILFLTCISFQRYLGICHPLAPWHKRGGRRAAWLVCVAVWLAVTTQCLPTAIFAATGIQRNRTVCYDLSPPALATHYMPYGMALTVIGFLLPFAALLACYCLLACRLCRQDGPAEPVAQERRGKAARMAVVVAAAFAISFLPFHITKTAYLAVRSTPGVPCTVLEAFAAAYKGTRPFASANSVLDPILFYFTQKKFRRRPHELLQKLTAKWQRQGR

P2Y purinoceptor 4 [3] = biological target: T1, P2Y purinoceptor 4; assay: Agonist activity at human recombinant P2Y4 receptor expressed in human 1321N1 cells using [3H]inositol as substrate assessed as [3H]inositol phosphate formation at 10 uM after 30 mins by liquid scintillation counting analysis; format: functional, cell-based; method in brief: as §1
P2Y purinoceptor 6 [4] = biological target: T2, P2Y purinoceptor 6; assay: Binding affinity to human recombinant P2Y6 receptor expressed in human 1321N1 cells assessed as association rate constant at 400 nM by flow cytometry; format: cell-based
Method in brief: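 Flow cytometric kinetics of 400 nM fluorescent ligand binding to 1321N1-P2Y6R cells at 37 °C; nonspecific binding defined with 100 μM UDP; association rate constant k1 derived from time course.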

P2Y purinoceptor 6 [5] = biological target: T2, P2Y purinoceptor 6; assay: Binding affinity to human recombinant P2Y6 receptor expressed in human 1321N1 cells at 500 nM after 60 mins by fluorescence microscopy in presence of MRS2957; format: cell-based
Method in brief: (§2)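 P2Y6R-expressing 1321N1 cells preincubated 30 min at 37 °C with 500 nM MRS2957 or MRS2578, then exposed to 500 nM fluorescent agonist for 60 min at 37 °C; imaged by fluorescence microscopy (excitation 495 nm, emission 519 nm).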

P2Y purinoceptor 6 [6] = biological target: T2, P2Y purinoceptor 6; assay: Agonist activity at human recombinant P2Y6 receptor expressed in human 1321N1 cells assessed as compound internalization at 1 uM after 60 mins by confocal microscopy in presence of sucrose; format: cell-based
Method in brief: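 P2Y6R-expressing 1321N1 cells incubated with 1 μM fluorescent agonist for 60 min at 37 °C in medium containing 0.4 M sucrose; labeling imaged by confocal microscopy.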

P2Y purinoceptor 6 [7] = biological target: T2, P2Y purinoceptor 6; assay: Agonist activity at human recombinant P2Y6 receptor expressed in human 1321N1 cells assessed as compound internalization at 2 uM after 60 mins by confocal microscopy; format: cell-based
Method in brief: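 Confocal microscopy of P2Y6R-expressing 1321N1 cells after 60 min at 37 °C with 2 μM fluorescent agonist; cells without ligand served as control.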

P2Y purinoceptor 6 [8] = biological target: T2, P2Y purinoceptor 6; assay: Binding affinity to human recombinant P2Y6 receptor expressed in human 1321N1 cells at 400 nM after 60 mins by flow cytometry at 400 nM after 60 mins by flow cytometry; format: cell-based
Method in brief: (§3)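 1321N1-P2Y6R cells incubated with 400 nM fluorescent ligand at 37 °C for 60 min; nonspecific binding with 100 μM UDP; surface fraction in 0.4 M sucrose medium; internalized fraction as acid-insensitive fluorescence after 3 × 5 min acid wash (pH 3.5); fluorescence converted to MESF, nonspecific subtracted.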

P2Y purinoceptor 6 [9] = biological target: T2, P2Y purinoceptor 6; assay: Binding affinity to human recombinant P2Y6 receptor expressed in human 1321N1 cells assessed as compound internalization measured as the acid-insensitive fraction following acid wash at 400 nM after 60 mins by flow cytometry; format: cell-based; method in brief: as §3
P2Y purinoceptor 6 [10] = biological target: T2, P2Y purinoceptor 6; assay: Binding affinity to human recombinant P2Y6 receptor expressed in human 1321N1 cells assessed as surface bound fraction at 400 nM after 60 mins by flow cytometry in sucrose containing media; format: cell-based; method in brief: as §3
P2Y purinoceptor 6 [11] = biological target: T2, P2Y purinoceptor 6; assay: Binding affinity to human recombinant P2Y6 receptor expressed in human 1321N1 cells at 500 nM after 3 hrs by flow cytometry in presence of UDP relative to control; format: cell-based
Method in brief: (§4)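 Saturation labeling by flow cytometry, 10 nM to 1.5 μM fluorescent ligand, 3 h at 37 °C on 1321N1-P2Y6R cells; nonspecific binding with 100 μM UDP; autofluorescence from ligand-free cells; values as MESF.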

P2Y purinoceptor 6 [12] = biological target: T2, P2Y purinoceptor 6; assay: Binding affinity to human recombinant P2Y6 receptor expressed in human 1321N1 cells at 10 nM to 1.5 uM after 3 hrs by flow cytometry relative to control; format: cell-based; method in brief: as §4
P2Y purinoceptor 6 [13] = biological target: T2, P2Y purinoceptor 6; assay: Binding affinity to human recombinant P2Y6 receptor expressed in human 1321N1 cells at 10 nM to 10 uM after 60 mins by flow cytometry relative to control; format: cell-based
Method in brief: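 Flow cytometry of 1321N1-P2Y6R and control 1321N1 cells after 60 min with 10 nM to 10 μM fluorescent ligand.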

P2Y purinoceptor 6 [14] = biological target: T2, P2Y purinoceptor 6; assay: Binding affinity to human recombinant P2Y6 receptor expressed in human 1321N1 cells at 400 nM after 3 hrs by flow cytometry; format: cell-based
Method in brief: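 FCM histogram of 1321N1-P2Y6R cells after 3 h incubation with 400 nM fluorescent ligand; total, nonspecific and autofluorescence measured; three independent experiments.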

Homo sapiens [15] = species: Homo sapiens; assay: Selectivity ratio of EC50 for human recombinant P2Y4 receptor to EC50 for human recombinant P2Y6 receptor
Homo sapiens [16] = species: Homo sapiens; assay: Selectivity ratio of EC50 for human recombinant P2Y2 receptor to EC50 for human recombinant P2Y6 receptor
[17] = biological target: T3, P2Y purinoceptor 14 (Homo sapiens) (UniProt Q15391); assay: Agonist activity at human P2Y14 receptor expressed in rat C6 cells assessed as inhibition of forskolin-stimulated adenylate cyclase up to 10 uM; format: functional, cell-based
T3 sequence (whole entry): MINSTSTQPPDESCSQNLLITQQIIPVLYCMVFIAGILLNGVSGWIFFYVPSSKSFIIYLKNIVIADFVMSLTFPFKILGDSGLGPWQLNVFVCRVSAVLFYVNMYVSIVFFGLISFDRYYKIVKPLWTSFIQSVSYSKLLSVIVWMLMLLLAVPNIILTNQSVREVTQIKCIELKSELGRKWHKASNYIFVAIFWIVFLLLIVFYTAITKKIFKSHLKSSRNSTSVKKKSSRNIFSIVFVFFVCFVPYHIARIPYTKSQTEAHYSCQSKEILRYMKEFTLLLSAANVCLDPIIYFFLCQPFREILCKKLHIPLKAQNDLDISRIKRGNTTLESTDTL

[18] = biological target: P2Y purinoceptor 1 (Homo sapiens) (UniProt P47900); assay: Binding affinity to P2Y1 receptor (unknown origin) expressed in human 1321N1 cells at 400 nM after 60 mins by flow cytometry; format: cell-based
Chain of P2Y purinoceptor 1 (Homo sapiens) (P47900 whole entry): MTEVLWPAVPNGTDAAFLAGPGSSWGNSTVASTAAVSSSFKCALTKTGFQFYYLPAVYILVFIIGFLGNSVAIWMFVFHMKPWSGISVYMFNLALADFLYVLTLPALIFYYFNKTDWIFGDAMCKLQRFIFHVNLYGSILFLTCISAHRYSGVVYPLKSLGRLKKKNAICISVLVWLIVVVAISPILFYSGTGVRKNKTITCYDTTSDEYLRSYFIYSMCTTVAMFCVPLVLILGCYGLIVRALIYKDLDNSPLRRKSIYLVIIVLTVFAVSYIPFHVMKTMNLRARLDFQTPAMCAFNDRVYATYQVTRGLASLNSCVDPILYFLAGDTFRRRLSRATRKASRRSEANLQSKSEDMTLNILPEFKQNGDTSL

P2Y purinoceptor 6 [19] = biological target: T2, P2Y purinoceptor 6; assay: Binding affinity to human recombinant P2Y6 receptor expressed in human 1321N1 cells after 2 mins by flow cytometry in presence of MRS2578; format: cell-based
Method in brief: (§5)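 1321N1-P2Y6R cells preincubated 30 min with known ligand (UDP 10 μM, MRS2957 0.5 μM, MRS2578 1 μM), then briefly exposed (2 min) to fluorescent agonist; labeling quantified by flow cytometry.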

P2Y purinoceptor 6 [20] = biological target: T2, P2Y purinoceptor 6; assay: Binding affinity to human recombinant P2Y6 receptor expressed in human 1321N1 cells at 500 nM after 60 mins by fluorescence microscopy in presence of MRS2578; format: cell-based; method in brief: as §2
P2Y purinoceptor 6 [21] = biological target: T2, P2Y purinoceptor 6; assay: Binding affinity to human recombinant P2Y6 receptor expressed in human 1321N1 cells after 2 mins by flow cytometry in presence of MRS2957; format: cell-based; method in brief: as §5
P2Y purinoceptor 6 [22] = biological target: T2, P2Y purinoceptor 6; assay: Binding affinity to human recombinant P2Y6 receptor expressed in human 1321N1 cells after 2 mins by flow cytometry in presence of UDP; format: cell-based; method in brief: as §5

Row | SMILES | EC50 (P2Y purinoceptor 4 [1]) | EC50 (P2Y purinoceptor 2) | EC50 (P2Y purinoceptor 6 [2]) | Activity (P2Y purinoceptor 4 [3]) | further results
1 | CC(=O)NCCn1cc(CCOP(=O)(O)OP(=O)(O)OP(=O)(O)OC[C@H]2O[C@@H](n3cc/c(=N/OCc4ccccc4)[nH]c3=O)[C@H](O)[C@@H]2O)nn1 | 3.3 µM | 3.8 µM | 0.879 µM | – | –
2 | N=c1ccc2c(-c3ccc(C(=O)NCCCCCCn4cc(CCC#Cc5cccc(CO/N=c6/ccn([C@@H]7O[C@H](COP(=O)(O)OP(=O)(O)O)[C@@H](O)[C@H]7O)c(=O)[nH]6)c5)nn4)cc3C(=O)O)c3ccc(N)c(S(=O)(=O)O)c3oc-2c1S(=O)(=O)O | – | 2.5 µM | 0.009 µM | < 50% | K (P2Y purinoceptor 6 [4]): 0.019 min⁻¹; Activity (P2Y purinoceptor 6 [5]): inactive; Activity (P2Y purinoceptor 6 [6]): inactive; Activity (P2Y purinoceptor 6 [7]): Active; Activity (P2Y purinoceptor 6 [8]): 23%; Activity (P2Y purinoceptor 6 [9]): 77%; Activity (P2Y purinoceptor 6 [10]): 17%; Ratio (P2Y purinoceptor 6 [11]): 4; Activity (P2Y purinoceptor 6 [12]): Active; Activity (P2Y purinoceptor 6 [13]): Active; Activity (P2Y purinoceptor 6 [14]): Active; Ratio EC50 (Homo sapiens [15]): > 1100; Ratio EC50 (Homo sapiens [16]): 280; inhibition [17]: inactive; Activity [18]: inactive; Activity (P2Y purinoceptor 6 [19]): inactive; Activity (P2Y purinoceptor 6 [20]): inactive; Activity (P2Y purinoceptor 6 [21]): inactive; Activity (P2Y purinoceptor 6 [22]): inactive
3 | O=c1ccn([C@@H]2O[C@H](COP(=O)(O)OP(=O)(O)OP(=O)(O)OC[C@H]3O[C@@H](n4cc/c(=N/OCc5ccccc5)[nH]c4=O)[C@H](O)[C@@H]3O)[C@@H](O)[C@H]2O)c(=O)[nH]1 | 0.636 µM | 1.7 µM | 0.126 µM | – | –
4 | C#CCCCOP(=O)(O)OP(=O)(O)OP(=O)(O)OC[C@H]1O[C@@H](n2cc/c(=N/OCc3ccccc3)[nH]c2=O)[C@H](O)[C@@H]1O | – | – | > 10 µM | < 50% | –

Second part, led by results:

Row | EC50 (P2Y purinoceptor 4 [1]) | EC50 (P2Y purinoceptor 2) | EC50 (P2Y purinoceptor 6 [2]) | Activity (P2Y purinoceptor 4 [3]) | SMILES | further results
5 | 0.952 µM | 3.9 µM | 0.1 µM | – | C#CCCC#Cc1cccc(CO/N=c2/ccn([C@@H]3O[C@H](COP(=O)(O)OP(=O)(O)O)[C@@H](O)[C@H]3O)c(=O)[nH]2)c1 | –
6 | – | – | 0.148 µM | < 50% | O=c1[nH]/c(=N\OCc2ccc(I)cc2)ccn1[C@@H]1O[C@H](COP(=O)(O)OP(=O)(O)O)[C@@H](O)[C@H]1O | –
7 | 0.352 µM | 2.5 µM | 0.019 µM | – | O=c1[nH]/c(=N\OCc2cccc(I)c2)ccn1[C@@H]1O[C@H](COP(=O)(O)OP(=O)(O)O)[C@@H](O)[C@H]1O | –
